These results are taken from ChEMBL document CHEMBL2146387, “Synthesis and biological evaluation of a new vitamin D2 analogue” (Bioorg Med Chem Lett, 2012).

Series [1] concerns Mus musculus. The series is described as follows: Toxicity in mouse assessed as increase in haematocrit at 5 ug/kg, ip qd for 4 days after 72 hrs of last postdose. Format: organism-based. The following applies: in vivo, 0.005 mg/kg. Summed up:
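Mice (n = 5/group) received a daily intraperitoneal injection at 5 µg/kg body weight for 4 days, with isopropanol as vehicle. Blood was drawn before dosing and at 24, 48, 72 and 96 h, and haematocrit was recorded from these samples.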

The nature of series [2]: Cytotoxicity against human HN12 assessed as decrease in cell count after 120 hrs. Format: functional. Conditions: HN12, 120 h.
For series [3], the system named is Mus musculus. In words: Toxicity in mouse assessed as mortality at 5 ug/kg, ip qd for 4 days. It counts as organism-based. The following applies: in vivo, 0.005 mg/kg, 96 h. Summed up:
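Mice, groups of 5, given daily intraperitoneal injection at 5 µg/kg body weight for 4 days, isopropanol vehicle group alongside. Blood collected before dosing and at 24, 48, 72 and 96 h for plasma calcium (arsenazo III absorbance). Health condition recorded daily; deaths noted. Experiment repeated two times.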

Another series concerns HCT-116. In words: Cytotoxicity against human HCT116 assessed as decrease in cell count after 120 hrs. Format: functional, cell-based. The following applies: HCT-116, 120 h.
In series [4] the test system is Mus musculus. The series is described as follows: Toxicity in mouse assessed as increase in plasma calcium level at 5 ug/kg, ip qd for 4 days measured after 24 to 96 hrs postdose. Format: organism-based. Conditions: in vivo, 0.005 mg/kg. The essentials:
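Mice (n = 5/group) were dosed ip daily at 5 µg/kg body weight for 4 days, with isopropanol as vehicle. Plasma calcium was read by arsenazo III metallochromic absorbance before injection (0 h, basal) and at 24, 48, 72 and 96 h. Data are means ± SD of five animals, and the experiment was run twice.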

Series [5] in a line: Cmax in mouse at 5 ug/kg. Format: ADME, organism-based. Further details: dose 5 ug/kg. Conditions: in vivo, 0.005 mg/kg.
The nature of series [6]: AUC (0 to 24 hrs) in mouse at 5 ug/kg. It counts as ADME, organism-based. Further details: dose 5 ug/kg, time < 24 hr. Conditions: plasma, 0.005 mg/kg.

By IC50 is commonly meant the concentration that gives 50% inhibition. Consider `C=C1/C(=C\C=C2/CCC[C@]3(C)[C@@H]([C@H](C)/C=C\[C@H](C)C(O)(CC)CC)CC[C@@H]23)C[C@@H](O)C[C@@H]1O`, for which the Activity result in the series on Mus musculus [1], in the series on Mus musculus [3] and in the series on Mus musculus [4] was “Toxic” each time. The 50% inhibitory concentration (IC50) in series [2] turned out to be 5.05 nM; with HCT-116 it was 0.76 nM.

A word on the Cmax: it is the peak of the concentration-time curve. The AUC(0-t) is the area under the concentration-time curve up to a stated or last time point. Lower therefore signals less exposure. For `C=C1/C(=C\C=C2/CCC[C@]3(C)[C@@H]([C@H](C)CCCC(C)(C)O)CC[C@@H]23)C[C@@H](O)C[C@@H]1O` [CALCITRIOL], the Activity entry with Mus musculus [1], in the series on Mus musculus [3] and with Mus musculus [4] was “Toxic” each time. For the same compound, in series [5], the Cmax is above 10 ng/mL. The compound further gave an AUC(0-t) at 24 h in series [6] above 40 ng·h/mL.
